Experimental findings from ChEMBL document CHEMBL1121917, “Structure--activity relationships in a broad-spectrum anthelmintic series. Acid chloride phenylhydrazones. 1. Aryl substitutions and chloride variations” (1981) are described below.

SMILES strings stand for the structures.

The species entered for assay [1] is Mus musculus. Put plainly: Percent clearance of Nematospiroides dubius from mouse after oral treatment of 7.5 mg/mouse/day. Format: functional. In outline:
(§1)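 Mice naturally carrying Syphacia obvelata were experimentally infected with Nematospiroides dubius and Hymenolepis nana, then grouped after a 2-week prepatency. Finely ground compound was suspended in aqueous 0.10% carboxymethylcellulose, 0.04% polysorbate 80 and 0.0042% polyparaben, and 0.1 mL was given orally by cannula once daily for 4 days to five mice. Necropsy followed 2 days later, scoring presence or absence of each parasite. Control clearance was subtracted from the treated clearance.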

Assay [2] is filed under the species Mus musculus. The assay can be described thus: Percent clearance of Syphacaia obvelata from mouse after oral treatment of 7.5 mg/mouse/day. Format: functional. A digest of the protocol:
as §1

The species entered for assay [3] is Mus musculus. The assay can be described thus: Percent clearance of Hymenolepis nana from mouse after oral treatment of 7.5 mg/mouse/day. Type of assay: functional. In outline:
as §1

In assay [4] the test system is Ovis aries. Put plainly: Percent reduction in Trichuris eggs per gram, after treatment with 100 mg/kg dose of compound perorally in sheep. Format: functional, Egg. The note with it: route oral. A digest of the protocol:
(§2)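 Naturally parasitized lambs, dosed orally either with a suspension by stomach tube or with finely ground compound in gelatin capsules by balling gun. Activity was scored by the clinical test method, meaning a significant fall in helminth egg counts after treatment.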

The subject of assay [5] is Ovis aries. The assay can be described thus: Percent reduction in Strongyloides eggs per gram, after treatment with 100 mg/kg dose of compound perorally in sheep. Format: functional, Egg. To be noted: route oral. In outline:
as §2

The test system of assay [6] is Ovis aries. Put plainly: Percent reduction in Trichostrongylus eggs per gram, after treatment with 100 mg/kg dose of compound perorally in sheep. Format: functional, Egg. To be noted: route oral. A digest of the protocol: as §2
The species entered for assay [7] is Canis familiaris. The assay can be described thus: percent reduction in Toxascaris eggs per gram, after oral treatment of 50 mg/dog dose of compound in a single treatment. Format: functional, Canis lupus familiaris, Egg. A digest of the protocol: (§3)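 Dogs naturally infected with Toxascaris leonina were experimentally infected with mixed Ancylostoma caninum and Uncinaria stenocephala larvae. Finely ground compound was given orally in gelatin capsules. Three egg count determinations were made before and three after treatment in each experiment.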

The species entered for assay [8] is Canis familiaris. Put plainly: percent reduction in Uncinaria eggs per gram, after oral treatment of 50 mg/dog dose of compound in a single treatment. Format: functional, Canis lupus familiaris, Egg. In outline: as §3
The test system of assay [9] is Ovis aries. Put plainly: Percent reduction in Oesophagostomum eggs per gram, after treatment with 100 mg/kg dose of compound perorally in sheep. To be noted: route oral. Format: functional, Egg. A digest of the protocol:
(§4)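 Naturally parasitized lambs were dosed orally at the stated mg/kg. Dosing was either as a suspension of finely ground compound by stomach tube, or as ground compound weighed into gelatin capsules and given by balling gun. Activity was scored by the clinical test method: the decrease in posttreatment helminth eggs per gram.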

The test system of assay [10] is Ovis aries. Put plainly: Percent reduction in Ostertagia eggs per gram, after treatment with 100 mg/kg dose of compound perorally in sheep. To be noted: route oral. Type of assay: functional, Egg. A digest of the protocol:
as §4

The test system of assay [11] is Ovis aries. The assay can be described thus: Percent reduction in Haemonchus eggs per gram, after treatment with 100 mg/kg dose of compound perorally in sheep. Format: functional, Egg. To be noted: route oral. In outline:
(§5)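 Naturally parasitized lambs received compound orally, either as the aqueous suspension by stomach tube or as finely ground powder in gelatin capsules by balling gun. Activity was judged by the clinical test method, as a significant decrease in posttreatment helminth egg counts.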

The species entered for assay [12] is Mus musculus. The assay can be described thus: Percent clearance of Syphacaia obvelata from mouse after oral treatment of 3.75 mg/mouse/day. Type of assay: functional. A digest of the protocol:
as §1

For assay [13], the species on record is Mus musculus. The assay can be described thus: Percent clearance of Nematospiroides dubius from mouse after oral treatment of 3.75 mg/mouse/day. Type of assay: functional. A digest of the protocol:
as §1

Assay [14] is filed under the species Mus musculus. Put plainly: Percent clearance of Syphacaia obvelata from mouse after oral treatment of 0.32 mg/mouse/day. Format: functional. In outline: as §1
The species named for assay [15] is Mus musculus. Put plainly: Percent clearance of Nematospiroides dubius from mouse after oral treatment of 0.32 mg/mouse/day. Type of assay: functional. A digest of the protocol: as §1
The species entered for assay [16] is Canis familiaris. Put plainly: Percent reduction in Toxascaris eggs per gram, after oral treatment of 100 mg/dog dose of compound in a single treatment. Format: functional, Canis lupus familiaris, Egg. A digest of the protocol:
as §3

Assay [17] concerns Ovis aries. Put plainly: Percent reduction in Haemonchus eggs per gram, after treatment of 100 mg/kg dose of compound perorally in sheep; Toxic. Type of assay: functional, organism-based. The arrangement: dose 100 mg/kg. To be noted: Egg. In outline:
as §5

The species named for assay [18] is Canis familiaris. The assay can be described thus: percent reduction in Ancylostoma eggs per gram, after oral treatment of 100 mg/dog dose of compound in a single treatment. Type of assay: functional, Canis lupus familiaris, Egg. In outline:
as §3

Assay [19] is filed under the species Canis familiaris. Put plainly: Percent reduction in Uncinaria eggs per gram, after oral treatment of 100 mg/dog dose of compound in a single treatment. Type of assay: functional, Canis lupus familiaris, Egg. In outline:
as §3

The species entered for assay [20] is Canis familiaris. The assay can be described thus: Percent reduction in Uncinaria eggs per gram, after oral treatment of 200 mg/dog dose of compound in a single treatment. Type of assay: functional, Canis lupus familiaris, Egg. In outline: as §3
Assay [21] deals with Ovis aries. Put plainly: Percent reduction in Cooperia eggs per gram, after treatment with 100 mg/kg dose of compound perorally in sheep. To be noted: route oral. Format: functional, Egg. A digest of the protocol: as §5
For assay [22], the species on record is Canis familiaris. Put plainly: Percent reduction in Ancylostoma eggs per gram, after oral treatment of 100 mg/dog dose of compound in a single treatment. Format: functional, Canis lupus familiaris, Egg. In outline: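 Dogs naturally infected with Toxascaris leonina were experimentally infected with mixed Ancylostoma caninum and Uncinaria stenocephala larvae. Finely ground compound was given orally in gelatin capsules. Fecal egg counts were taken three times before and three times after treatment, and activity was taken as the fall in egg counts.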

Assay [23] is filed under the species Mus musculus. The assay can be described thus: Percent clearance of Syphacaia obvelata from mouse after oral treatment of 0.47 mg/mouse/day. Type of assay: functional. In outline: as §1
Assay [24] is filed under the species Mus musculus. The assay can be described thus: Percent clearance of Nematospiroides dubius from mouse after oral treatment of 0.47 mg/mouse/day. Type of assay: functional. A digest of the protocol:
as §1

Assay [25] is filed under the species Mus musculus. The assay can be described thus: Percent clearance of Syphacaia obvelata from mouse after oral treatment of 1.87 mg/mouse/day. Type of assay: functional. In outline:
as §1

The species entered for assay [26] is Mus musculus. Put plainly: Percent clearance of Nematospiroides dubius from mouse after oral treatment of 1.87 mg/mouse/day. Type of assay: functional. In outline:
as §1

Assay [27] relates to Ovis aries. The assay can be described thus: Percent reduction in Haemonchus eggs per gram, after treatment of 150 mg/kg dose of compound perorally; Toxic. The note with it: Egg.

For the compound `Cl/C(=N\Nc1c(Cl)cc(Cl)cc1Cl)c1cccc(Cl)c1`, the Parasite_Clearance in the assay filed under Mus musculus [1] is on record as 50%; in the assay filed under Mus musculus [2] it was 100%.
On to `Cl/C(=N\Nc1c(Cl)cc(Cl)cc1Cl)c1c(Cl)cccc1Cl`, for which the Parasite_Clearance in the assay listed under Mus musculus [1] and in the assay filed under Mus musculus [3] was 0% each time.
For the compound `Cl/C(=N\Nc1cc(Cl)cc(Cl)c1)c1ccccc1`, the Reduction was 100% in the assay on Ovis aries [4]; 45% with Ovis aries [5]; 100% in the assay with Ovis aries [6]; 40% in the assay filed under Canis familiaris [7]; 57% in the assay listed under Canis familiaris [8]; 0% in the assay with Ovis aries [9]. The values for the Reduction in the assay on Ovis aries [10] and with Ovis aries [11] were 100% and 97%, respectively.
Turning to `Cl/C(=N\Nc1c(Cl)cc(Cl)cc1Cl)c1ccc(Br)cc1`, the Parasite_Clearance in the assay listed under Mus musculus [12] turned out to be 40%; in the assay listed under Mus musculus [13], 0%.
Consider `Cl/C(=N\Nc1ccccc1)c1ccc(Cl)c(Cl)c1`, for which the Parasite_Clearance in the assay listed under Mus musculus [1] is 100%.
As to `O=[N+]([O-])c1ccc(/C(Cl)=N/Nc2ccccc2)c(Cl)c1`, the Parasite_Clearance in the assay filed under Mus musculus [1] and in the assay listed under Mus musculus [2] was 0% each time.
On to `Cl/C(=N\Nc1ccc(Br)cc1Br)c1ccccc1`, for which the Parasite_Clearance in the assay filed under Mus musculus [14] and in the assay filed under Mus musculus [15] was 0% each time.
With `Cl/C(=N\Nc1ccc(Cl)c(Cl)c1)c1ccccc1`, the Reduction is 0% in the assay listed under Canis familiaris [16], “Toxic” in the assay with Ovis aries [17], 0% in the assay listed under Canis familiaris [18] and 0% in the assay listed under Canis familiaris [19].
In the case of `Cl/C(=N\Nc1c(Cl)cc(Cl)cc1Cl)c1ccc(Cl)c(Cl)c1`, the Parasite_Clearance in the assay listed under Mus musculus [1] and in the assay listed under Mus musculus [3] was 0% each time.
In the case of `Cc1cc(/C(Cl)=N/Nc2ccccc2)ccc1[N+](=O)[O-]`, the values for the Parasite_Clearance in the assay filed under Mus musculus [12] and in the assay listed under Mus musculus [13] were 100% and 80%, respectively. Moreover, the Reduction in the assay listed under Canis familiaris [20] stood at 55%; in the assay listed under Canis familiaris [19], 0%.
For `Cc1cc(Cl)ccc1N/N=C(\Cl)c1ccccc1`, the Parasite_Clearance in the assay listed under Mus musculus [1] and in the assay filed under Mus musculus [2] was 0% throughout.
With `Cc1ccccc1/C(Cl)=N/Nc1c(Cl)cc(Cl)cc1Cl`, the Reduction in the assay with Ovis aries [4] is recorded as 0%; in the assay with Ovis aries [5] it was 85%; in the assay on Ovis aries [6], 14%; in the assay listed under Canis familiaris [16], 100%; with Ovis aries [21] it was 33%; in the assay listed under Canis familiaris [22], 0%. For the same compound, the Reduction in the assay listed under Canis familiaris [19] is recorded as 20%; with Ovis aries [9] it was 11%; in the assay on Ovis aries [10], 67%; in the assay with Ovis aries [11], 85%.
Regarding `Cc1ccccc1N/N=C(\Cl)c1ccccc1`, the Parasite_Clearance in the assay filed under Mus musculus [23] was 0%; in the assay filed under Mus musculus [24] it was 100%.
For the compound `Cl/C(=N\Nc1cc(Cl)c(Cl)cc1Cl)c1ccccc1`, the Parasite_Clearance in the assay listed under Mus musculus [12] is 33%; in the assay listed under Mus musculus [13], 0%.
As for `Cl/C(=N\Nc1ccccc1)c1ccccc1Cl`, the Parasite_Clearance in the assay listed under Mus musculus [25] is given as 20%; in the assay listed under Mus musculus [26] it was 40%.
For `Cl/C(=N\Nc1ccccc1)c1cccc(Cl)c1`, in the assay with Ovis aries [27], the Reduction entry is “Toxic”. Moreover, the Parasite_Clearance in the assay listed under Mus musculus [25] and in the assay filed under Mus musculus [26] was 100% throughout.
Regarding `Cl/C(=N\Nc1ccc(Cl)cc1)c1ccccc1`, the results for the Parasite_Clearance in the assay filed under Mus musculus [23] and in the assay listed under Mus musculus [24] were 80% and 100%, respectively.
On the same counts, the results for `Cl/C(=N\Nc1ccccc1)c1ccc(Cl)cc1Cl` are 0% and 0%.
On the same counts, the results for `CC(C)c1ccc(/C(Cl)=N/Nc2ccccc2)cc1` are 0% and 0%.
